Assay outcomes deposited in PubChem by several laboratories.
Compounds with a hit are over-represented: about 2.9% of the library has one in this group of screens.
MEKK3 PB1 HTS = MEKK3-MEK5 PB1 interaction, increase or decrease. Q99759. bead-based flow cytometry, Alexa488-MEK5 binding to MEKK3; actives lie on both sides; 0 = blocked by unlabeled MEK5, 100 = vehicle. binding response (% of control), % at 10 µM. hit rate 1.4% among 290,000. AID 1529;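 active = binding response more than 3 SD above or below the average of its plate-row segment, actives on both sides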;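 note: Alexa488 bead fluorescence after subtracting the streptavidin-only scavenger bead signal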
Target sequence (Q99759 whole entry, looked up): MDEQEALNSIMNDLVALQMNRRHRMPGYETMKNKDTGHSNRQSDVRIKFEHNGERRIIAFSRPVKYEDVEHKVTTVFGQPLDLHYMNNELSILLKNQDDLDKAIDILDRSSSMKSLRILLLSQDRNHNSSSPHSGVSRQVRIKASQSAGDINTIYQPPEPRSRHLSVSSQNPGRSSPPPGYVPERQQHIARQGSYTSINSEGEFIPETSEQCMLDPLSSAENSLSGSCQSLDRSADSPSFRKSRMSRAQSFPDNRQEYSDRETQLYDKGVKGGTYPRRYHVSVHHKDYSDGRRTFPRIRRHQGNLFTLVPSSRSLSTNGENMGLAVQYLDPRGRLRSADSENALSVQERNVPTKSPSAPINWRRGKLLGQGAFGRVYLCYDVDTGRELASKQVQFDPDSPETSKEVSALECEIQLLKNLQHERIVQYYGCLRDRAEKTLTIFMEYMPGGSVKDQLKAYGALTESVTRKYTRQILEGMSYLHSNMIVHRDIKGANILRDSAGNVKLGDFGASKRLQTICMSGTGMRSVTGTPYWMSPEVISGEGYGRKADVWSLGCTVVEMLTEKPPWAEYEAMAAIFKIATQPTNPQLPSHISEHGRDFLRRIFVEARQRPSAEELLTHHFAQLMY
Apaf-1 inh = human Apaf-1 inhibition; reconstituted apoptosome caspase-3 activity, DEVD-Rh110 fluorescence; hit rate 0.71% among 330,000; O14727; inhibition, % at 20 µM; active = inhibition of at least 40% at 20 µM
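Material: cell-free apoptosome with Apaf-1, procaspase-3 and caspase-9; Buffer or medium: Hepes pH 7.5 with detergent and BSA; Reagent: cytochrome c trigger plus (Z-DEVD)2-Rh110 caspase-3 substrate; Times: compound with Apaf-1, dATP, procaspase-3 30 min, then 50 min reaction, room temperature; Technique: Rh110 fluorescence intensity.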
MEKK2wt PB1 HTS = raises or lowers MEK5 binding to wildtype human MEKK2 PB1 domain. Q9Y2U5. bead flow cytometry, Alexa488-MEK5 binding to MEKK2 WT; actives lie on both sides. binding response (% of control), % at 10 µM. hit rate 1.1% among 290,000. AID 1531; in the data active = binding response below about 67% or above about 130%
UBC13 inh = blocks human UBC13 polyubiquitin chain formation | P61088 | AID 485273 | hit rate 0.47% among 330,000 | TR-FRET | inhibition, % at 20 µM; in the data active = inhibition above about 45%, passing the limit was not always enough
Target sequence (P61088 whole entry, looked up): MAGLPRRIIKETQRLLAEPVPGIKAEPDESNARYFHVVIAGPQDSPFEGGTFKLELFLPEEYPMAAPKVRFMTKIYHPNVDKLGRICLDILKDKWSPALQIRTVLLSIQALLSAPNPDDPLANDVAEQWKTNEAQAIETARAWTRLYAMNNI
MEKK2 mut-MEK5 = signal of MEK5 binding to mutant human MEKK2 PB1 domain; bead flow cytometry, Alexa488-MEK5 binding to MEKK2 mutant; percent response, % at 10 µM; hit rate 0.35% among 290,000; AID 1530; in the data active = percent response above about 24%, passing the limit was not always enough
MEKK2wt confirm = raises or lowers MEK5 binding to wildtype human MEKK2, retest | hit rate 2.4% among 5,900 | AID 1892 | bead flow cytometry, Alexa488-MEK5 binding to MEKK2 WT; actives lie on both sides | shares compounds with MEKK3 PB1 HTS | binding response (% of control), % at 10 µM; in the data active = binding response below about 16% or above about 210%; inactive = in between
MEKK2mut-MEK5 = signal of MEK5 binding to mutant human MEKK2, retest | shares compounds with MEKK3 PB1 HTS | percent response, % at 10 µM | hit rate 2% among 5,900 | bead flow cytometry, Alexa488-MEK5 binding to MEKK2 mutant | AID 1893; in the data active = percent response mostly above about 71%, no sharp cut-off; inactive = mostly below about 38%;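 note: higher means compound restores mutant binding toward wildtype level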
MEKK3 confirm = confirmation of inhibitors of MEK5 binding to human MEKK3 | shares compounds with MEKK3 PB1 HTS | bead flow cytometry, Alexa488-MEK5 binding to MEKK3; stronger effect = lower value | binding response (% of control), % at 10 µM | hit rate 1.8% among 5,900 | AID 1894;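 active = binding response below 72% of control, or above a set upper limit, though filed actives all read lower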
Large screens that a line does not name were inactive (follow-up assays come after a bar, where shown); ! = not confirmed by another sample; [ ] = another dose, or the depositor's remark.

COCCn1c(N)c(N(Cc2ccccc2)C(=O)COc2ccc(F)cc2Cl)c(=O)[nH]c1=O	none (no result: MEKK3 PB1 HTS, MEKK2wt PB1 HTS, MEKK2 mut-MEK5)
COc1cc2nc(N3CCN(C(=O)C4COc5ccccc5O4)CC3)nc(N)c2cc1OC (stereo not given)	MEKK2wt PB1 HTS 150.0! | MEKK2wt confirm inactive | MEKK2mut-MEK5 inactive | MEKK3 confirm inactive
COc1ccc(NC(=O)c2nc3ccccc3s2)cc1	none
CC(=O)CSc1nnc(-c2ccco2)n1-c1ccccc1	none
Cc1cccc(CNC(=O)C2CCC(=O)N(CCc3cccc(F)c3)C2)n1 (stereo not given)	none
CN(C)c1ccc(C(=O)NN2C(=O)c3ccccc3C2=O)cc1	MEKK3 PB1 HTS 132 | MEKK2wt confirm inactive | MEKK2mut-MEK5 inactive | MEKK3 confirm inactive
CCOc1cc(C2NN=C(c3ccccc3)S2)ccc1OCc1ccc(F)cc1 (stereo not given)	MEKK3 PB1 HTS 0.0[inhibitor], MEKK2wt PB1 HTS 0.0[inhibitor] | MEKK2wt confirm inactive | MEKK2mut-MEK5 inactive | MEKK3 confirm inactive
CCCCCC(=O)N1CC2(CC(c3cccc(NC(=O)CC(c4ccccc4)c4ccccc4)c3)=NO2)C[C@@H]1C(N)=O (stereo not given in full)	MEKK3 PB1 HTS 81[inhibitor] | MEKK2wt confirm inactive | MEKK2mut-MEK5 inactive | MEKK3 confirm inactive
COC(=O)c1ccc(CNC(=O)COC(=O)C23CC4CC(CC(C4)C2)C3)cc1	MEKK3 PB1 HTS 75[inhibitor] | MEKK2wt confirm inactive | MEKK2mut-MEK5 inactive | MEKK3 confirm inactive
FC(F)(F)c1cccc(NC(=S)NCC(c2cccnc2)N2CCOCC2)c1 (stereo not given)	MEKK3 PB1 HTS 135 | MEKK2wt confirm inactive | MEKK2mut-MEK5 inactive | MEKK3 confirm inactive
CN1CCN(/N=C/c2ccc(N(c3ccccc3)c3ccccc3)cc2)CC1	MEKK2wt PB1 HTS 153.0 | MEKK2wt confirm inactive | MEKK2mut-MEK5 inactive | MEKK3 confirm inactive
O=[N+]([O-])c1ccc(O)c(C=Nc2ccc3c(c2)OCCO3)c1	MEKK3 PB1 HTS 142 | MEKK2wt confirm inactive | MEKK2mut-MEK5 inactive | MEKK3 confirm inactive
COc1cc(OC)c(-c2c3cc(O)c(=O)cc-3oc3cc(O)c(O)cc23)cc1OC	none
COc1cc2[nH]c(=S)nc(NC3CCCCCC3)c2cc1OC	none
CCN(C(=S)NCCOC)c1cccc2ccccc12	none
CCOC(=O)c1c(NC(=O)C2CCCN(S(=O)(=O)c3ccccc3)C2)sc2c1CCCC2 (stereo not given)	none
COc1ccc(S(=O)(=O)NCCCN2CCOCC2)cc1F	none
COc1ccc(C2CC(c3cccs3)=NN2S(C)(=O)=O)cc1 (stereo not given)	none
c1ccc(COc2ccc(OCCCNC3CCCC3)cc2)cc1	MEKK2wt PB1 HTS 140 | MEKK2wt confirm inactive | MEKK2mut-MEK5 inactive | MEKK3 confirm inactive
Cc1nnc2sc(-c3ccc(NC(=O)c4ccc(-c5ccc(Cl)cc5Cl)o4)cc3)nn12	MEKK3 PB1 HTS 77[inhibitor] | MEKK2wt confirm inactive | MEKK2mut-MEK5 inactive | MEKK3 confirm inactive
CSCCC(NC(=O)c1ccco1)C(=O)NCCc1ccc(Cl)cc1 (stereo not given)	none (no result: MEKK3 PB1 HTS, MEKK2wt PB1 HTS, MEKK2 mut-MEK5)
c1cc2c3c(cccc3c1)NC1(CCCCC1)N2	none
CN1CCN(CCCNCc2cn(CCC#N)c3ccccc23)CC1	MEKK2wt PB1 HTS 168.0, MEKK2 mut-MEK5 25.0 | MEKK2wt confirm inactive | MEKK2mut-MEK5 inactive | MEKK3 confirm inactive
C[N+]1(CC(=O)NNc2c3ccccc3nc3ccccc23)CCOCC1	none
Cc1cc(C(=O)COC(=O)Cc2n[nH]c(=O)c3ccccc23)c(C)n1-c1cccc(C(F)(F)F)c1	MEKK3 PB1 HTS 136 | MEKK2wt confirm inactive | MEKK2mut-MEK5 inactive | MEKK3 confirm inactive
O=C(CCCN1C(=O)c2ccccc2C1=O)Nc1nnc(C2CC2)s1	none
Oc1c(Br)cc(Br)cc1C=Nc1ccc2c(c1)OCCO2	none
Oc1ccc(N=Nc2n[nH]c(-c3ccc(Cl)cc3)n2)cc1	none
COc1ccccc1NS(=O)(=O)c1ccc(C)c(NC(=O)c2c(C)noc2C)c1	none (no result: MEKK3 PB1 HTS, MEKK2wt PB1 HTS, MEKK2 mut-MEK5)
CCc1ccc(Nc2n[n+](-c3ccccc3)c(-c3ccc(OCc4ccccc4)cc3)s2)cc1	MEKK2wt PB1 HTS 220.0, MEKK2 mut-MEK5 107.0 | MEKK2wt confirm 209.0 | MEKK2mut-MEK5 82.0 | MEKK3 confirm inactive
COc1cccc(C(=O)NC(=S)Nc2ccc(Cl)cc2C(=O)O)c1	MEKK3 PB1 HTS 131.0 | MEKK2wt confirm inactive | MEKK2mut-MEK5 inactive | MEKK3 confirm inactive
Cc1ccc(C(=O)NCCCNC(=O)COc2ccc(C)c(C)c2)cn1	none
CCn1cc(S(=O)(=O)NCCc2ccc(OC)c(OC)c2)cn1	none
Cc1nnc(SC(C)C(=O)Nc2ccc(N3CCOCC3)cc2)n1Cc1ccccc1 (stereo not given)	none (no result: MEKK3 PB1 HTS, MEKK2wt PB1 HTS, MEKK2 mut-MEK5)
CCOC(=O)c1c(NC(=O)c2ccc(-n3cnnn3)cc2)sc2c1CCCC2	none (no result: Apaf-1 inh, UBC13 inh)
O=C(CN1CCC(C(O)(c2ccccc2)c2ccccc2)CC1)Nc1cc(Cl)ccc1Cl	MEKK3 PB1 HTS 72.0[inhibitor] | MEKK2wt confirm inactive | MEKK2mut-MEK5 inactive | MEKK3 confirm inactive
CCOc1ccc(CCNC(=O)C2CCC(=O)N2CCc2ccccc2)cc1OCC (stereo not given)	MEKK3 PB1 HTS 2.0[inhibitor], MEKK2wt PB1 HTS -1.0[inhibitor] | MEKK2wt confirm inactive | MEKK2mut-MEK5 inactive | MEKK3 confirm inactive
O=C(Nc1cc([N+](=O)[O-])ccc1F)C1CC1	MEKK3 PB1 HTS 130 | MEKK2wt confirm inactive | MEKK2mut-MEK5 inactive | MEKK3 confirm inactive
CC(=O)Nc1nc(C)c(C(C)=O)s1	MEKK3 PB1 HTS 2.0[inhibitor], MEKK2wt PB1 HTS 3.0[inhibitor] | MEKK2wt confirm inactive | MEKK2mut-MEK5 inactive | MEKK3 confirm inactive
C=CCNC(=O)c1ccc(-c2ccc([N+](=O)[O-])cc2)o1	MEKK3 PB1 HTS 194.0 | MEKK2wt confirm inactive | MEKK2mut-MEK5 inactive | MEKK3 confirm inactive
COc1cc(C2=NC(CO)(CO)CO2)cc(OC)c1OC	none
Cc1nc(NNC(=O)c2ccc([N+](=O)[O-])cc2)cc(-c2ccccc2)n1	none (no result: MEKK3 PB1 HTS, MEKK2wt PB1 HTS, MEKK2 mut-MEK5)
CS(=O)(=O)N1CCN(c2ccccc2NC(=O)Cc2ccc(Cl)cc2)CC1	MEKK3 PB1 HTS 2.0[inhibitor], MEKK2wt PB1 HTS 2.0[inhibitor] | MEKK2wt confirm inactive | MEKK2mut-MEK5 inactive | MEKK3 confirm inactive
O=C(CSc1nc2ccccc2[nH]1)Nc1nc(-c2cccc(Br)c2)cs1	none
COc1ccc(NC(=O)c2nc[nH]c2C(=O)N2CCC(C)CC2)cc1	MEKK3 PB1 HTS 75[inhibitor] | MEKK2wt confirm inactive | MEKK2mut-MEK5 inactive | MEKK3 confirm inactive
CC(C)(C)c1ccc(C(=O)Nc2ccc(NC(=O)C(=O)O)cc2)o1	none
Cc1ccc(S(=O)(=O)NCc2ccc(C(=O)NCCCN3CCC(Cc4ccccc4)CC3)cc2)cc1	MEKK2wt PB1 HTS 161 | MEKK2wt confirm inactive | MEKK2mut-MEK5 inactive | MEKK3 confirm inactive
